Results pooled from the literature.
Compare with care: the assays were run in different laboratories.
Cell line: A549
Effect on: cell growth or viability

O=C(Nc1ccc(Cl)cc1)Nc1ccc(-c2cn(Cc3ccc(Br)cc3)nn2)cc1 — viability (CCK-8; 50 µM; 72 h): 78.8%
Nc1ccccc1/N=c1\cc(-c2ccc3c(c2)OCO3)oc2ccccc12 — inhibition (CCK-8; 1 µM): 11.1%
O=C(Nc1ccc(Cl)cc1)Nc1cccc(-c2cn(Cc3ccc(Cl)cc3)nn2)c1 — viability (CCK-8; 20 µM; 72 h): 121%
C[C@H](N)C(=O)Nc1ccccc1/N=c1\cc(-c2ccc3c(c2)OCCO3)oc2c(N)cccc12 — inhibition (CCK-8; 1 µM): 0.27%
CCCCCCCCCCCCCCCCCCOc1ccc(CC(=O)OCC[N+](CC)(CC)CC)cc1 — inhibition (SRB; 10 µM): 21.2%
CCCCn1cnc2ccc(-c3ccc(NC(=O)C4CCC4)nc3)cc2c1=O — IC50 (CCK-8; 72 h): 3.93 µM
CCCCCCCCCCCCCCCCCCOc1cccc(CC(=O)OCC[N+]2(C)CCOCC2)c1 — inhibition (SRB; 10 µM): 7.62%
COc1ccc(NC(=O)Nc2ccc(-c3cn(Cc4ccc(C)cc4)nn3)cc2)cc1 — viability (CCK-8; 50 µM; 72 h): 76.2%
CCCCC(=O)Nc1ccc(-c2ccc3ncn(CC#N)c(=O)c3c2)cn1 — IC50 (CCK-8; 72 h): > 10 µM
CCCCCCCCCCCCCCCCCCOc1cccc(CC(=O)OCC[N+]2(C)CCCCC2)c1 — inhibition (SRB; 10 µM): 9.38%
COc1ccc(NC(=O)Nc2ccc(-c3cn(Cc4ccc(Br)cc4)nn3)cc2)cc1 — viability (CCK-8; 50 µM; 72 h): 101%
O=C(NCc1cn(Cc2ccc(Cl)cc2)nn1)Nc1ccc(Cl)cc1 — viability (CCK-8; 50 µM; 72 h): 67.6%
[NH2][Pt]([NH2])([Cl])[Cl] — GI50 (SRB): 4.9 µM
CCCCC(=O)Nc1ccc(-c2ccc3ncn(CC4CC4)c(=O)c3c2)cn1 — IC50 (CCK-8; 72 h): 0.42 µM
COc1ccc2oc(-c3ccc4nc(N)oc4c3)c/c(=N\c3ccccc3NC(=O)CCN)c2c1 — inhibition (CCK-8; 1 µM): 39.1%
CCCCn1cnc2ccc(-c3ccc(NC(=O)CCC)nc3)cc2c1=O — IC50 (CCK-8; 72 h): 3.19 µM
CCCCCCCCCCCCCCCCCCOc1cccc(CC(=O)OCCC[N+](C)(C)C)c1 — inhibition (SRB; 10 µM): 16.2%
COc1ccc(NC(=O)Nc2cccc(-c3cn(Cc4ccccc4C)nn3)c2)cc1 — viability (CCK-8; 20 µM; 72 h): 137%
O=C(Nc1ccc(Cl)cc1)Nc1cccc(-c2cn(Cc3cccc(Cl)c3)nn2)c1 — viability (CCK-8; 50 µM; 72 h): 166%
COc1ccc(NC(=O)NCc2cn(Cc3ccc(Br)cc3)nn2)cc1 — viability (CCK-8; 50 µM; 72 h): 96.4%
CCCCCC(=O)Nc1ccc(-c2ccc3ncn(CCC)c(=O)c3c2)cn1 — IC50 (CCK-8; 72 h): 0.17 µM
COCCC(=O)Nc1ccccc1/N=c1\cc(-c2ccc3nc(N)oc3c2)oc2ccccc12 — inhibition (CCK-8; 1 µM): -0.65%
COc1ccc(NC(=O)Nc2cccc(-c3cn(Cc4cccc(Cl)c4)nn3)c2)cc1 — viability (CCK-8; 20 µM; 72 h): 141%
Nc1nc2ccc(-c3c/c(=N\c4ccccc4NC(=O)C4CCNC4)c4ccccc4o3)cc2o1 (stereo not shown) — inhibition (CCK-8; 1 µM): 22.7%
CCCCn1cnc2ccc(-c3ccc(NC(=O)Nc4ccc(C(F)(F)F)cc4)nc3)cc2c1=O — IC50 (CCK-8; 72 h): > 10 µM
NCC(=O)Nc1ccccc1/N=c1\cc(-c2ccc3c(c2)OCCO3)oc2cc(F)ccc12 — inhibition (CCK-8; 1 µM): -1.67%
O=C(Nc1cccc(-c2cn(Cc3ccc(Cl)cc3)nn2)c1)Nc1ccccc1Br — viability (CCK-8; 50 µM; 72 h): 149%
CCCCn1cnc2ccc(-c3ccc(NC(=O)Nc4ccc(OC(F)(F)F)cc4)nc3)cc2c1=O — IC50 (CCK-8; 72 h): > 10 µM
CCC(=O)NCc1ccc(-c2cnc(C3CN(C(=O)c4cnc(NC(=O)[C@@H]5CC(C)(C)CN5)s4)C3)s2)c2ccccc12 — GI50 (14 days): > 3 µM
Cc1ccccc1Cn1cc(-c2cccc(NC(=O)Nc3ccc(F)cc3)c2)nn1 — viability (CCK-8; 20 µM; 72 h): 114%
O=C(Nc1cccc(F)c1)Nc1nc2cc(-c3ccc4ncn(Cc5ccccc5)c(=O)c4c3)ccc2s1 — IC50 (MTT; 72 h): 3.49 µM
CCCCn1cnc2ccc(-c3ccc(NC(=O)C4CCCCC4)nc3)cc2c1=O — IC50 (CCK-8; 72 h): 1.28 µM
O=C(Nc1cccc(-c2cn(Cc3ccc(Br)cc3)nn2)c1)Nc1ccccc1Br — viability (CCK-8; 20 µM; 72 h): 130%
COc1ccc(NC(=O)NCc2cn(Cc3ccc(C)cc3)nn2)cc1 — viability (CCK-8; 50 µM; 72 h): 71.5%
O=C(Nc1ccccc1/N=c1\cc(-c2ccc3c(c2)OCCO3)oc2cc(F)ccc12)N1CCOCC1 — inhibition (CCK-8; 1 µM): -4.17%
O=C(Nc1ccc(Cl)cc1)Nc1cccc(-c2cn(Cc3cccc(Br)c3)nn2)c1 — viability (CCK-8; 20 µM; 72 h): 123%
NCC(=O)Nc1ccccc1/N=c1\cc(-c2ccc3c(c2)OCO3)oc2ccccc12 — inhibition (CCK-8; 1 µM): -5.88%
CCCCCCCCCCCCCCCCCCOc1cccc(CC(=O)OCC[N+]2(C)CCCC2)c1 — inhibition (SRB; 10 µM): 13.9%
O=C(NCc1cn(Cc2ccc(Br)cc2)nn1)Nc1ccccc1Br — viability (CCK-8; 20 µM; 72 h): 88.8%
CCCC(=O)Nc1nc2cc(-c3ccc4ncn(Cc5ccccc5)c(=O)c4c3)ccc2s1 — IC50 (MTT; 72 h): 7.87 µM
